From PubChem
CHO parental Ca – ATP-evoked calcium signal inhibitors, parental CHO, primary screen, counter-screen for OX1R antagonist project, cell-based, fluorescence, Fluo-8 calcium dye; actives 0.63% (n = 330,000); parental CHO-K1, ATP-induced calcium, Fluo-8 fluorescence; AID 463079, 2010; inhibition, % at 5.6 µM;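 active = inhibition above that plate's mean sample inhibition plus 3 SD, cut at about 26% in these data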
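Material: parental CHO cells / Compound: single nominal dose of 5.6 µM per compound / Signal: Fluo-8 fluorescence / Replicates: singlicate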
GPR7 antagonist – GPR7 receptor antagonists, primary screen, cell-based, fluorescence, single concentration; Neuropeptides B/W receptor type 1 (Homo sapiens), P48145; GPR7-expressing cells, fluorescence antagonist assay; actives 1.1% (n = 290,000); AID 1861, 2009; inhibition, % at 4.4 µM; in the data active = inhibition above about 16%, passing the limit was not always enough;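 also: cells stimulated with the agonist NPW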
OX1R antag-1 – antagonists of human orexin 1 receptor (OX1R). Orexin/Hypocretin receptor type 1 (Homo sapiens), O43613. OX1R-expressing cells, FRET antagonist read-out. inhibition, % at 6.6 µM. actives 1.8% (n = 330,000). AID 485270, 2010; in the data active = inhibition mostly above about 38%, no sharp cut-off; inactive = mostly below about 40%
Target sequence (O43613 whole entry, looked up): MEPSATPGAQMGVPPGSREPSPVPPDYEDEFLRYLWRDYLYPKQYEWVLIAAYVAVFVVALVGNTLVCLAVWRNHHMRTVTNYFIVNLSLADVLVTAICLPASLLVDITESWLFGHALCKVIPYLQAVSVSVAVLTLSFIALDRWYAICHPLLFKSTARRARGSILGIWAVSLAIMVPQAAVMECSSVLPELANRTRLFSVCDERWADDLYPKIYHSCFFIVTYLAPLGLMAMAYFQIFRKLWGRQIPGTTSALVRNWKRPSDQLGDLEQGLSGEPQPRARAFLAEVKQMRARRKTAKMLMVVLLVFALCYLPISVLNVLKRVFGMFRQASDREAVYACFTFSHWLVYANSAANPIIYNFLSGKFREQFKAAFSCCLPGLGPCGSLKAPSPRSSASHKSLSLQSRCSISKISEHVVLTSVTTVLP
MPTP block – mitochondrial permeability transition pore inhibitors, primary screen, biochemical, isolated mouse mitochondria, absorbance; Ca2+ swelling absorbance, 30 min; inhibition, % at 10 µM; actives 1.4% (n = 360,000);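 active = inhibition of 50% or more, scaled per plate between neutral and stimulator controls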
OX1R antag-2 – OX1R (HCRTR1) antagonists, primary screen, fluorescence, CHO/OX1R cells, Fluo-8 calcium, orexin A; Fluo-8 calcium fluorescence; Orexin/Hypocretin receptor type 1 (Homo sapiens), O43613; actives 0.43% (n = 330,000); inhibition, % at 5 µM; AID 434989, 2010;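 active = inhibition above its plate's threshold, mean inhibition of all tested compounds on the plate plus 3 SD, cut at about 37% in these data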
Rh123 counter – fluorescence retest of MPTP screen hits in isolated mitochondria, single concentration; shares compounds with MPTP block; membrane potential, Rhodamine 123 fluorescence; inhibition, % at 10 µM; actives 78% (n = 5,000); AID 624504, 2012; in the data active = inhibition above about 22%
Of the large screens only hits and unclear results are named; the others gave an inactive call (follow-up assays come after a bar, where shown). An excerpt weighted towards active compounds, which were near 3.8% of everything screened.

O=S(=O)(Nc1ccc2c(c1)OCCO2)c1ccc2oc3ccccc3c2c1	OX1R antag-1 64.5, MPTP block 68.0 | Rh123 counter 80.8
COc1ccc(Nc2ncnc3sc(-c4ccccc4)cc23)cc1	MPTP block 71 | Rh123 counter 61
O=C(NCC(=O)N(c1ccccc1F)C(C(=O)NC1CCCC1)c1ccco1)c1ccco1 (configuration not stated)	none
Cc1ccc(S(=O)(=O)N2[C@@H](CO)CO[C@H]2CC(=O)c2ccccc2)cc1	none (no result: CHO parental Ca, GPR7 antagonist, OX1R antag-1, OX1R antag-2)
CCOC(=O)C1=C(COC(=O)c2ccc(C)s2)NC(=O)NC1C (configuration not stated)	none (no result: GPR7 antagonist)
O=S(=O)(NC1CC(NS(=O)(=O)OCC(Cl)(Cl)Cl)C2CCCCC12)OCC(Cl)(Cl)Cl (configuration not stated)	MPTP block 70 | Rh123 counter 102
CCCN1C(=O)c2ccc(C(=O)Nc3ccc4c(c3)OCO4)cc2C1=O	none
C/C(=N\NC(=O)Cn1cc([N+](=O)[O-])cn1)c1ccco1	none
O=C(Nc1ccc(Cl)cc1)N(C1=NCCC1)c1ccc(OC(F)F)cc1	MPTP block 90 | Rh123 counter 99
COC(=O)C1=C(C)C(c2ccc(OC)cc2OC)NC(=O)N1 (configuration not stated)	none
C/C(=N\NC(=O)c1cc2ccccc2cc1O)c1cc2ccccc2o1	MPTP block 98 | Rh123 counter 57
CCCCNC(=S)Nc1ccc(-c2nc3ccc(C)cc3s2)cc1	MPTP block 88 | Rh123 counter 87
CC12CCC(c3nnc(SCc4ccc(Cl)cc4)nc31)C2(C)C (configuration not stated)	none
Cc1cccc(-c2nc(CSCC(=O)N3CCN(c4ccccn4)CC3)c(C)o2)c1	OX1R antag-1 44.7, MPTP block 77.7 | Rh123 counter 62.9
CCOc1ccccc1NC(=O)COC(=O)c1c[nH]c2ccccc12	none (no result: CHO parental Ca, GPR7 antagonist, OX1R antag-1, OX1R antag-2)
Cc1cc(C)n2nc(C(=O)N/N=C/c3ccco3)nc2n1	none
O=C(Nc1cccc(F)c1)c1c(F)c(F)c(F)c(F)c1F	MPTP block 65.1 | Rh123 counter 80.8
O=[N+]([O-])c1ccccc1N/N=C/c1c[nH]c2ccccc12	none
O=C(Nc1cccc(Cl)c1)Nc1ccc2c(c1)C(=O)OC2	MPTP block 80 | Rh123 counter 85
CCOC(=O)c1ccc(NC(=S)NCc2ccc(F)cc2)cc1	MPTP block 88.3 (no result: GPR7 antagonist) | Rh123 counter 81.9
COc1ccc(C(=O)N/N=C\c2coc3ccc(Cl)cc3c2=O)cc1	none
OCc1ccccc1-c1cccc2nccn12	none (no result: CHO parental Ca, GPR7 antagonist, OX1R antag-1, OX1R antag-2)
COC(OC)c1ccc(C#N)c(=O)[nH]1	none
N/C(=N\OC(=O)COc1ccc(Cl)cc1)c1cccnc1	none
COc1ccc(C(C(=O)Nc2ccc(F)cc2)N2CCN(CC(=O)N3CCCC3)CC2)cc1 (configuration not stated)	none (no result: CHO parental Ca, GPR7 antagonist, OX1R antag-1, OX1R antag-2)
O=C(Nc1ccc(F)cc1)Nc1nnc(Cc2ccccc2F)s1	MPTP block 58.3 | Rh123 counter 76.9
O=C(C[C@@H]1CC[C@H](NC(=O)Nc2ccc(F)cc2)[C@@H](CO)O1)NCc1cccc(F)c1	none (no result: CHO parental Ca, GPR7 antagonist, OX1R antag-1, OX1R antag-2)
Oc1c(Cl)cc(Cl)cc1C1=NNC(c2ccc(Cl)cc2)C1 (configuration not stated)	MPTP block 67.7 (no result: CHO parental Ca, OX1R antag-1, OX1R antag-2) | Rh123 counter 30.4
Cc1cccc(Oc2cc(NC(=O)c3ccccc3)cc([N+](=O)[O-])c2)c1	MPTP block 67.9 | Rh123 counter 81.0
CCc1ccccc1NCC(=O)Nc1ccc(Cl)c(C(F)(F)F)c1	MPTP block 68.7 | Rh123 counter 86.4
COc1ccc(NC(=O)c2cc(-c3ccco3)on2)c(OC)c1	none
O=C(Nc1cc(Oc2ccc(Cl)cc2)cc([N+](=O)[O-])c1)c1ccco1	MPTP block 91.4 | Rh123 counter 73.8
O=C(CSc1ccc(F)cc1)Nc1ccc(Br)cc1	MPTP block 58 | Rh123 counter 67
O=C(NNc1ccccc1Br)C(=O)n1ccc2ccccc21	MPTP block 56.8 | Rh123 counter 57.0
CCc1nnc(NC(=O)CN2CCN(c3ccccc3F)CC2)s1	none
COc1ccc(OCCN2CCN(S(=O)(=O)c3ccccc3C(F)(F)F)CC2)cc1	none (no result: GPR7 antagonist)
C/C(=N/NC(=O)c1ccc(C)s1)c1cccc(NC(=O)c2ccoc2C)c1	none
CCCCc1ccc(NC(=S)Nc2ccc(Cl)c(S(=O)(=O)N(C)C)c2)cc1	MPTP block 97 | Rh123 counter 76
CC(C)N(CCC(=O)c1ccc2ccccc2c1)Cc1ccccc1	MPTP block 98.9 (no result: GPR7 antagonist) | Rh123 counter inactive
COc1cccc(NC(=O)CSc2ncnc3c2cnn3Cc2ccccc2)c1	MPTP block 55 | Rh123 counter 40
COc1cccc(/C=N/n2c(-c3cc(C)[nH]n3)n[nH]c2=S)c1O	none
CC(=O)N(C)c1ccc(NC(=O)Nc2ccc(Cl)cc2)cc1	MPTP block 56 (no result: GPR7 antagonist) | Rh123 counter 78
O=C1c2ccccc2S(=O)(=O)c2cc(C(=O)N3CCN(c4ccccc4)CC3)ccc21	none (no result: GPR7 antagonist)
COc1ccc2oc(C(=O)OCC(=O)Nc3ccc(NC(C)=O)cc3)c(C)c2c1	none (no result: GPR7 antagonist)
O=C(COC(=O)CN1C(=O)NC2(CCCC2)C1=O)Nc1ccccc1C(F)(F)F	none (no result: GPR7 antagonist)
O=C(/C(N=Nc1cccc([N+](=O)[O-])c1)=C(/O)c1ccc(Br)cc1)C(F)(F)F	MPTP block 78 | Rh123 counter 62
CCC(C(=O)NC1CCCC1)n1c(-c2ccnc3ccccc23)nc2ccccc21 (configuration not stated)	none (no result: CHO parental Ca, GPR7 antagonist, OX1R antag-1, OX1R antag-2)
Cc1ccc2c(c1)C1CN(C)CCC1N2C(=O)Nc1ccc(Cl)cc1 (configuration not stated)	MPTP block 87.2 (no result: CHO parental Ca, OX1R antag-1, OX1R antag-2) | Rh123 counter 94.2
CC(=O)c1ccc(S(=O)(=O)N2CCC(NC(=O)Nc3cccc(F)c3)CC2)cc1	none
Cc1nn(C)c(C)c1CN(Cc1nc(CCC(C)C)no1)C(C)C	CHO parental Ca 41.1, MPTP block 102.9 | Rh123 counter 92.9
O=C(N/N=C/c1c(O)ccc2ccccc12)c1[nH]ncc1Br	MPTP block 54.7 | Rh123 counter 55.4
